Ecoli rRNA inh: reduced GFP signal of wild-type E. coli, primary screen, bacterial rRNA inhibitor project, GFP/RFP fluorescence, OD600, single point; 1.6% of 350,000 active; E. coli WT GFP vs humanized-ribosome RFP mutants, 24 h; hits give low values; DMSO median 0, no signal -100; AID 720706, 2013; GFP signal change (wild-type ribosome), % (test concentration not listed);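 active = significant combined selectivity score with lowered wild-type GFP, culture density cut under 30%, mutant RFP and density less affected; inactive = any of these conditions unmet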
E-sel inducer: E-selectin induction in HUVECs, primary screen, imaging, HUVEC, immunofluorescence imaging, single point | P16581 | 0.37% of 260,000 active | normalized: neutral wells 0, TNF-alpha wells 100 | AID 686992, 2013 | activation, % at 7.58 µM;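 active = mean E-selectin-positive cell signal at least 10% of the positive control, reached in at least 60% of replicates, without over 20% cell loss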
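Material: HUVEC primary endothelial cells; Amount: 3,000 cells per well; Dosing: single concentration; Medium: EGM-2 growth medium on 0.1% gelatin-coated wells; Read-out basis: percent E-selectin-positive cells; Signal: immunofluorescence imaging; Control set: TNF-alpha, DMSO.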
MLL AF4-AF9 inh: inhibitors of AF4 peptide binding to AF9, primary screen, biochemical, AlphaScreen, biotin-AF4 peptide, FLAG-AF9, single point; inhibition, % at 10 µM; Protein AF-9 (Homo sapiens), P42568; AID 651704, 2012; 0.47% of 350,000 active;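 active = every replicate reaching a set inhibition limit, whatever the replicate mean, cut at about 25% in these data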
Target sequence (P42568 whole entry, looked up): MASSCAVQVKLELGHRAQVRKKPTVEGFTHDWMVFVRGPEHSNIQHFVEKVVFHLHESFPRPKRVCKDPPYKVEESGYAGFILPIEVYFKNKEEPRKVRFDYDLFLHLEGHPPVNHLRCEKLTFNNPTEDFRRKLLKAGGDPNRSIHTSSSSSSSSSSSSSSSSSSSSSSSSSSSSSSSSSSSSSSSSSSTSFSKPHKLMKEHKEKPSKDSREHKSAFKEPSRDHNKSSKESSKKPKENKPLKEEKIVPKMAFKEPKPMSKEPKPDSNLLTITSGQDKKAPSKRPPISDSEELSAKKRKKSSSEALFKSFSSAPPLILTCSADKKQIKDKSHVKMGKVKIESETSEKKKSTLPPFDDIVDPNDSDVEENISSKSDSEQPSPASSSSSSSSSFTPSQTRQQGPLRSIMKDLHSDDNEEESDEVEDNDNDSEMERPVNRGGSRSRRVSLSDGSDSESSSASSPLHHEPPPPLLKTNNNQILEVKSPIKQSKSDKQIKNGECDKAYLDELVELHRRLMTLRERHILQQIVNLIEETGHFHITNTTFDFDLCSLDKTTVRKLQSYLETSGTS
S100A4 inh HTS: inhibitors of S100A4-myosin IIA peptide binding, primary screen, biochemical, fluorescence polarization, TAMRA-MyoIIA peptide. Protein S100-A4 (Homo sapiens), P26447. inhibition, % at 10.7 µM. 0.14% of 360,000 active. AID 652163, 2013;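 active = mean inhibition of at least 70% across replicates, with every replicate also reaching that level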
Target sequence (P26447 whole entry, looked up): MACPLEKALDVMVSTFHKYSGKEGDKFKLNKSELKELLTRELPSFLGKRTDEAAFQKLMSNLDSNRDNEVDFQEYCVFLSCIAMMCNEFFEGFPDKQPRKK
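System – human S100A4 monomer protein, biochemical binding assay · Buffer or medium – Calcium-containing HEPES buffer, pH 7.2 · Timing – 5 min between mix addition and reading · Also added – TAMRA-labelled myosin IIA heavy-chain peptide probe, 5 nM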
SIRT5 inh: SIRT5 desuccinylase inhibitors, primary screen, biochemical, fluorescence imaging, single point, set 5; NAD-dependent protein deacylase sirtuin-5, mitochondrial (Homo sapiens), Q9NXA8; Purified SirT5, succinyl-peptide AMC, trypsin-coupled fluorescence; inhibition, % at 15 µM; 1.1% of 330,000 active; AID 652115, 2013; in the data active = inhibition above about 15%
ERAP1 HTS inh: human ERAP1 aminopeptidase inhibitors, primary screen, biochemical, single point, plate reader; 0.15% of 340,000 active; recombinant ERAP1, Leu-AMC fluorescence, 60 min; inhibition, % at 10.7 µM; Endoplasmic reticulum aminopeptidase 1 (Homo sapiens), Q9NZ08;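 active = mean replicate inhibition of at least 30%, or all replicates individually reaching that 30% level; inactive = mean below 30% and not every replicate reaching it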
Of the large screens only hits and unclear results are named; the others gave an inactive call. Rows were chosen to be rich in hits. Some 3.4% of all compounds tested hit in one or more screens of this group.

COc1ccc(Cl)cc1NC(=O)CN(C)S(=O)(=O)c1cccs1	Ecoli rRNA inh -32 (no result: E-sel inducer)
CC(=O)OCn1ncc(N2CCOCC2)c(Br)c1=O	MLL AF4-AF9 inh 42
C[C@@H]1CCCCO[C@@H](CN(C)Cc2ccc(C(F)(F)F)cc2)[C@@H](C)CN([C@H](C)CO)C(=O)c2cc(NS(=O)(=O)c3ccccc3)ccc2O1	none
C[C@@H]1CN([C@@H](C)CO)C(=O)c2cc(NS(=O)(=O)c3ccc(F)cc3)ccc2O[C@H]1CN(C)Cc1ccc(-c2ccccc2)cc1	none
COc1ccc(S(=O)(=O)Nc2ccc3c(c2)C(=O)N([C@H](C)CO)C[C@@H](C)[C@@H](CN(C)S(=O)(=O)c2ccccc2)OCCCC[C@H](C)O3)cc1	none
O=C(CN1C(=O)NC2(CCc3ccccc32)C1=O)Nc1cccc(Cl)c1 (centres undefined)	Ecoli rRNA inh -30 (no result: SIRT5 inh)
CCC(=O)Nc1ccc2c(c1)OC[C@H](C)N(C(=O)CC1CC1)C[C@H](C)[C@H](OC)CN(C)C2=O	S100A4 inh HTS 96
C#CCOCCOCCOCCNc1nc(N2CCN(C(=O)CCCCCCCCCCNC(=O)Cn3cc(C[C@@H](C)O)nn3)CC2)nc(N2CCN(C(=O)CCCCCCCCCCNC(=O)[C@H](CO)n3cc(CCCSC)nn3)CC2)n1	SIRT5 inh 19.5
O=C(Cc1cccc(NC(=O)C2CCCN(C(=O)C3CCCC3)C2)c1)Nc1cccc(C(=O)N2CCOCC2)c1 (centres undefined)	SIRT5 inh 19.1
COc1ccc(Cl)cc1NC(=O)CN(C)CC(=O)Nc1ccc(Br)cc1	none
COc1ccc(S(=O)(=O)Nc2cccc3c2O[C@H](CN(C)C(=O)Nc2c(C)noc2C)[C@H](C)CN([C@@H](C)CO)C3=O)cc1	E-sel inducer 63.4
CC(C)NC(=O)Nc1cccc2c1O[C@H](CN(C)Cc1ccc(Cl)c(Cl)c1)[C@@H](C)CN([C@@H](C)CO)C2=O	E-sel inducer 53
CCOC(=O)Cn1c(-c2ccc(OC)cc2)c(-c2ccc(OC)cc2)nnc1=O	Ecoli rRNA inh -22
COC(=O)c1cn(C)c2ccc(S(=O)(=O)N(C)C3CCCCC3)cc2c1=O	none
Cc1nn(CCc2nc(-c3ccco3)cs2)c2[nH]c(=O)cc(C(F)(F)F)c12	SIRT5 inh 15.6 (no result: E-sel inducer)
OC(c1ccccc1)(c1nc(-c2cc3ccccc3o2)cs1)C(F)(F)F (centres undefined)	Ecoli rRNA inh -38
O=C(NNC(=O)c1cnccn1)c1ccc(Cl)cc1	Ecoli rRNA inh -39 (no result: MLL AF4-AF9 inh)
CCC(CC)C(=O)NCCc1cc2ccc(C)cc2[nH]c1=O	Ecoli rRNA inh -14
COc1cccc(S(=O)(=O)Nc2ccc3c(c2)OC[C@@H](C)N(C(=O)Cc2cccnc2)C[C@@H](C)[C@@H](OC)CN(C)C3=O)c1	none (no result: MLL AF4-AF9 inh, S100A4 inh HTS, SIRT5 inh, ERAP1 HTS inh)
Cc1ccc(NC(=O)Nc2ccc(F)c(Cl)c2)cc1	none (no result: ERAP1 HTS inh)
COC(=O)CCCN1C(=O)c2cccc3cccc(c23)C1=O	none (no result: E-sel inducer)
COc1ccc(S(=O)(=O)Nc2ccc3c(c2)C(=O)N([C@@H](C)CO)C[C@H](C)[C@@H](CN(C)S(=O)(=O)c2ccccc2)OCCCC[C@@H](C)O3)cc1	SIRT5 inh 21 (no result: MLL AF4-AF9 inh, ERAP1 HTS inh)
Cc1noc(C)c1NC(=O)N(C)C[C@H]1Oc2ccc(NC(=O)c3ccncc3)cc2CC(=O)N([C@@H](C)CO)C[C@@H]1C	none (no result: E-sel inducer)
COc1ccc(C(CC(=O)O)c2ccc3c(c2)OCO3)cc1 (centres undefined)	none
COc1cc(C2(c3ccc(O)c(OC)c3)C(=O)Nc3c(Br)cc(Br)cc32)ccc1O	Ecoli rRNA inh -48
Cc1ccc(S(=O)c2ccc([N+](=O)[O-])c3nonc23)cc1 (centres undefined)	SIRT5 inh 15.1
CNC[C@H]1Oc2ccc(NC(=O)Nc3ccc(C(F)(F)F)cc3)cc2CC(=O)N([C@H](C)CO)C[C@H]1C	none
C[C@H](CO)N1C[C@H](C)[C@H](CN(C)C)OCCCC[C@H](C)Oc2ccc(NS(=O)(=O)c3cn(C)cn3)cc2C1=O	none
Cn1cnc(CCNC(=O)C[C@@H]2CC[C@@H]3[C@H](COC[C@@H](O)CN3C(=O)Nc3ccc(Cl)cc3)O2)c1	SIRT5 inh 19
Cc1cc(Cl)ccc1NC(=S)N1CCN(C(=O)c2ccco2)CC1	Ecoli rRNA inh -37.1
C[C@@H]1CN([C@@H](C)CO)C(=O)c2cc(NC(=O)Nc3ccc4c(c3)OCO4)ccc2O[C@@H](C)CCCCO[C@H]1CN(C)Cc1ccc(C(=O)O)cc1	none
O=C(O)c1ccccc1-c1c2cc(I)c(=O)c(I)c-2oc2c(I)c(O)c(I)cc12	S100A4 inh HTS active, SIRT5 inh 29, ERAP1 HTS inh 106
CC1=C([C@H](O)c2ccccc2)[C@H](CO)n2c(=O)n(-c3ccccc3)c(=O)n2C1	none (no result: Ecoli rRNA inh, E-sel inducer)
Cc1ccc(S(=O)(=O)N(C)C[C@H]2OCCCC[C@@H](C)Oc3ccc(NS(=O)(=O)c4ccc(Cl)cc4)cc3C(=O)N([C@@H](C)CO)C[C@H]2C)cc1	SIRT5 inh 22
Cc1ccc(S(=O)(=O)N2CCN(C(=O)c3ccccc3OCc3c(C)noc3C)CC2)cc1	none
COc1cc(Cl)c(C)cc1NC(=O)CSc1sc2c(O)cc(=O)[nH]c2c1C#N	SIRT5 inh 15 (no result: E-sel inducer)
Oc1ccc(C(c2nnnn2C2CCCCC2)N2CCOCC2)cc1 (centres undefined)	none
COC(=O)C(c1ccccc1)C1(O)CC(C)N(C)CC1C (centres undefined)	SIRT5 inh 26 (no result: E-sel inducer)
COc1ccc(OC)c(-c2csc(NC(=O)Cc3ccc(OC)c(OC)c3)n2)c1	none (no result: E-sel inducer)
Cc1ccccc1-c1ccc([C@@H]2[C@H]3CN(C(=O)c4ccncc4)CC(=O)N3[C@H]2CO)cc1	none
Cc1ccc(CNC(=O)c2ccc(N(C)S(=O)(=O)c3ccccc3)cc2)cc1	Ecoli rRNA inh -33
CO[C@H]1CN(C)C(=O)c2ccc(NC(=O)Nc3ccc(C(F)(F)F)cc3)cc2OC[C@H](C)NC[C@@H]1C	MLL AF4-AF9 inh inconclusive
N#Cc1c(SCC(=O)Nc2ccc(C(F)(F)F)cc2)sc2c(O)cc(=O)[nH]c12	none (no result: E-sel inducer)
Cc1noc(C)c1NC(=O)N(C)C[C@@H]1Oc2ccc(NC(=O)Cn3cnnn3)cc2CC(=O)N([C@H](C)CO)C[C@@H]1C	none (no result: MLL AF4-AF9 inh, S100A4 inh HTS, SIRT5 inh, ERAP1 HTS inh)
O=C(c1ccccn1)N1C[C@H]2[C@@H](c3ccccc31)[C@@H](CO)N2CC1CCCC1	none (no result: E-sel inducer, MLL AF4-AF9 inh, S100A4 inh HTS, SIRT5 inh, ERAP1 HTS inh)
